Calls of active or inactive are those of the source. No cut-off for these calls is given here.
What was measured:
KB = experiment: Cytotoxicity against human KB cells up to 10 uM by colorimetric method; assay type: functional, cell-based
Plasmodium falciparum = experiment: Antimalarial activity against multidrug-resistant Plasmodium falciparum K1 assessed as reduction in parasite growth by [3H]-hypoxanthine uptake assay; assay type: functional, organism-based
Summary of the method: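 P. falciparum K1 (multidrug-resistant) maintained in continuous in vitro culture. Microculture radioisotope technique: growth measured as [3H]-hypoxanthine uptake. IC50 is the concentration giving 50% reduction in parasite growth. Dihydroartemisinin was the positive control.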

MCF7 = experiment: Cytotoxicity against human MCF7 cells up to 10 uM by colorimetric method; assay type: functional, cell-based
NCI-H187 (human) = experiment: Cytotoxicity against human NCI-H187 cells up to 10 uM by colorimetric method

| SMILES | Activity (KB) | IC50 (Plasmodium falciparum) [µM] | Activity (MCF7) | Activity (NCI-H187 (human)) |
| --- | --- | --- | --- | --- |
| CC(=O)O[C@@H]1C[C@H]([C@H](C)[C@H]2CC=C(C)C(=O)O2)[C@@]2(C)CCC3=C(CC[C@@H]4C(=C3)C=CC(=O)OC4(C)C)[C@]12C [COLOSSOLACTONE E] | inactive | 10 | inactive | inactive |
| C[C@H]1[C@@H](O)O[C@@H]2O[C@@]3(C)CC[C@H]4[C@H](C)CC[C@@H]1[C@@]24OO3 [ARTENIMOL] |  | 0.004 |  |  |
| CC1=CC[C@@H]([C@@H](C)[C@H]2CC[C@@]3(C)C4=C(C=C5C=CC(=O)OC(C)(C)[C@@H]5CC4)CC[C@]23C)OC1=O | inactive | 6 | inactive | inactive |
| CC1=CC[C@]2(OC[C@]34CCC5=C(CC[C@@H]6C(=C5)C=CC(=O)OC6(C)C)[C@]3(C)CC[C@@H]4[C@@H]2C)OC1=O | inactive | 10 | inactive | inactive |
